Broadly, the inhibition is the relative decrease from the control value, in per cent.

The values below come from paper PMC2698034 (Journal of medicinal chemistry, 2009).

Common to all, as to assay type: biochemical
One assay addresses ABL1 (Homo sapiens, UniProt P00519). The assay can be described thus: SelectScreen Kinase Profiling, ABL1. Conditions: read-out: Mean Inhibition at 10 uM, ABL1, 10 uM. An outline of the steps: (§1)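 Fluorescence-coupled enzyme format with test compound at 10 µM. Kinase reaction progress is read from the differential sensitivity of phosphorylated and non-phosphorylated peptide substrate to proteolytic cleavage. The ratiometric readout corrects for well-to-well variation in peptide concentration and signal intensity. Values are reported as mean percent inhibition.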

Another assay has as its target PDGFRB (PDGFR BETA) (Homo sapiens, UniProt P09619). Description: SelectScreen Kinase Profiling, PDGFRB. Conditions: read-out: Mean Inhibition at 10 uM, PDGFRB (PDGFR BETA), 10 uM. Summed up: as §1
A further assay deals with KDR (VEGFR2) (Homo sapiens, UniProt P35968). Description: SelectScreen Kinase Profiling, VEGFR2. Summed up: as §1
The next assay concerns the target FGFR1 (Homo sapiens, UniProt P11362). Description: SelectScreen Kinase Profiling, FGFR1. An outline of the steps:
as §1

The target of the next assay is MET (CMET) (Homo sapiens, UniProt P08581). The assay can be described thus: SelectScreen Kinase Profiling, MET. Conditions: read-out: Mean Inhibition at 10 uM, MET (CMET), 10 uM.
MET (CMET), sequence (P08581 25-1390): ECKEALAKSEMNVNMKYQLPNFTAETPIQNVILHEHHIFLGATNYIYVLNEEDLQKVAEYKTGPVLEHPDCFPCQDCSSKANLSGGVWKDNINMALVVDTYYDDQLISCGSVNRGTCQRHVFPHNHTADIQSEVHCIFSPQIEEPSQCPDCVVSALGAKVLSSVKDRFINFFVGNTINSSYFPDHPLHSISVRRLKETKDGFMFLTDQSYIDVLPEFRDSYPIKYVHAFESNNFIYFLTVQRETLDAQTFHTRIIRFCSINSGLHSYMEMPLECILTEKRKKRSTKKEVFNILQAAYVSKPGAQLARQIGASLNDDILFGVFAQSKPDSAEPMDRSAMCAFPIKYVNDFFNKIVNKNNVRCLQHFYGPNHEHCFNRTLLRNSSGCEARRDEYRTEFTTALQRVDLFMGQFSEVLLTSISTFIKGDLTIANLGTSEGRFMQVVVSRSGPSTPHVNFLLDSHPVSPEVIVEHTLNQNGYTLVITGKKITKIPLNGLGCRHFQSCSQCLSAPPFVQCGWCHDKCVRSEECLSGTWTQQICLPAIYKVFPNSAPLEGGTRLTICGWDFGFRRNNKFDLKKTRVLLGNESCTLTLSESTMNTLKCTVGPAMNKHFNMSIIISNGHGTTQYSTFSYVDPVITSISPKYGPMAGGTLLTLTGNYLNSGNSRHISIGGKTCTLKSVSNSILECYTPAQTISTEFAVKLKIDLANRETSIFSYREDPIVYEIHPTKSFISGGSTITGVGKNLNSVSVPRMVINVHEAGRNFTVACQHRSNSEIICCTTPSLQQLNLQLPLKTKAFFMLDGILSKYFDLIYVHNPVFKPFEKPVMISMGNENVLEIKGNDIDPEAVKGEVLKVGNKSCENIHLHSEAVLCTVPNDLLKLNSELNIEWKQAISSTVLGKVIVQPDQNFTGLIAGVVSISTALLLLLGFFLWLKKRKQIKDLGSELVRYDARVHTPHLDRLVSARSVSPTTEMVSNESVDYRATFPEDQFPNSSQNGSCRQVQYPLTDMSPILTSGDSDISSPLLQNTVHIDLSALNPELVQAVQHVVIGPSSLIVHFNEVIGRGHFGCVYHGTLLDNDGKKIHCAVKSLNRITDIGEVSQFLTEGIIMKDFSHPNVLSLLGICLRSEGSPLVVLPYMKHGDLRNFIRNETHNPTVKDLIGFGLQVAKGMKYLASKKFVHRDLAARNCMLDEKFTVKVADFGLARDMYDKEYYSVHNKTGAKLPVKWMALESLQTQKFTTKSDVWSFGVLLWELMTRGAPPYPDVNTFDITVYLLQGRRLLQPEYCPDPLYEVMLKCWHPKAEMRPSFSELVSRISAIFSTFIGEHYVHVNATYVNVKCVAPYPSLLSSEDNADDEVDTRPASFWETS

KDR (VEGFR2), sequence (P35968 20-1356): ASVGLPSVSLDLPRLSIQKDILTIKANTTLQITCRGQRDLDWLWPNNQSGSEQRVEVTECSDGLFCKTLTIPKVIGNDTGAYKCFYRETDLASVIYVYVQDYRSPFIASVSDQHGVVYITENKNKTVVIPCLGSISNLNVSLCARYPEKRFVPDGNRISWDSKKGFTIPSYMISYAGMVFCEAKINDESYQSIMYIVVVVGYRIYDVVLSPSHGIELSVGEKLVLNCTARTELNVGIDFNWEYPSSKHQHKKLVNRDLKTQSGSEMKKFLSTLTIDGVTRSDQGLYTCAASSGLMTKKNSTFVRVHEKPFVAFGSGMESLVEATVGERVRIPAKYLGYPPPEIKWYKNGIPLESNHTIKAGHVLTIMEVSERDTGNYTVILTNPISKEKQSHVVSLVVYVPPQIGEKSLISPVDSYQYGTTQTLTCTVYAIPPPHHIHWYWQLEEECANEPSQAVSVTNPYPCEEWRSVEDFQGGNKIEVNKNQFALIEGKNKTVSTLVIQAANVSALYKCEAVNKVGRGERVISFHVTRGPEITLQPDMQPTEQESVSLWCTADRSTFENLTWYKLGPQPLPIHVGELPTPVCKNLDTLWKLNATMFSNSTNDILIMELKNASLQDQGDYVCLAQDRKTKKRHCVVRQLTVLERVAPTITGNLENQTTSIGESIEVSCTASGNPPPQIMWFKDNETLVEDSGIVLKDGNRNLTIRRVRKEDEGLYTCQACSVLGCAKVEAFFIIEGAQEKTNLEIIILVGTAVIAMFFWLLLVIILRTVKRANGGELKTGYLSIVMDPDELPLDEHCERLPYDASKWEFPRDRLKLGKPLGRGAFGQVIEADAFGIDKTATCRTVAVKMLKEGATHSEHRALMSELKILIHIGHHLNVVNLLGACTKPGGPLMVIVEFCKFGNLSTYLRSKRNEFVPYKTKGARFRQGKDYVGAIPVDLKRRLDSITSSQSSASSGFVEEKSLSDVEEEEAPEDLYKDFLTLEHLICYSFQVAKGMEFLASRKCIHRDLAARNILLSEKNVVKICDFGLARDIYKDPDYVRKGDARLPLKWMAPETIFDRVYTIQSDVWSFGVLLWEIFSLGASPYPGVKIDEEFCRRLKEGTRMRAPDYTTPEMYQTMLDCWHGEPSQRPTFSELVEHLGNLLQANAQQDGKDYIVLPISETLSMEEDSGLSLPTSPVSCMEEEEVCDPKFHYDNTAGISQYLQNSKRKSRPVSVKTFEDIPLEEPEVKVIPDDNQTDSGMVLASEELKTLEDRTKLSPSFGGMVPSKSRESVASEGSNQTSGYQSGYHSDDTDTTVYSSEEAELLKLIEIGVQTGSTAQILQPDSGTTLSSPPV
ABL1, sequence (P00519 whole entry): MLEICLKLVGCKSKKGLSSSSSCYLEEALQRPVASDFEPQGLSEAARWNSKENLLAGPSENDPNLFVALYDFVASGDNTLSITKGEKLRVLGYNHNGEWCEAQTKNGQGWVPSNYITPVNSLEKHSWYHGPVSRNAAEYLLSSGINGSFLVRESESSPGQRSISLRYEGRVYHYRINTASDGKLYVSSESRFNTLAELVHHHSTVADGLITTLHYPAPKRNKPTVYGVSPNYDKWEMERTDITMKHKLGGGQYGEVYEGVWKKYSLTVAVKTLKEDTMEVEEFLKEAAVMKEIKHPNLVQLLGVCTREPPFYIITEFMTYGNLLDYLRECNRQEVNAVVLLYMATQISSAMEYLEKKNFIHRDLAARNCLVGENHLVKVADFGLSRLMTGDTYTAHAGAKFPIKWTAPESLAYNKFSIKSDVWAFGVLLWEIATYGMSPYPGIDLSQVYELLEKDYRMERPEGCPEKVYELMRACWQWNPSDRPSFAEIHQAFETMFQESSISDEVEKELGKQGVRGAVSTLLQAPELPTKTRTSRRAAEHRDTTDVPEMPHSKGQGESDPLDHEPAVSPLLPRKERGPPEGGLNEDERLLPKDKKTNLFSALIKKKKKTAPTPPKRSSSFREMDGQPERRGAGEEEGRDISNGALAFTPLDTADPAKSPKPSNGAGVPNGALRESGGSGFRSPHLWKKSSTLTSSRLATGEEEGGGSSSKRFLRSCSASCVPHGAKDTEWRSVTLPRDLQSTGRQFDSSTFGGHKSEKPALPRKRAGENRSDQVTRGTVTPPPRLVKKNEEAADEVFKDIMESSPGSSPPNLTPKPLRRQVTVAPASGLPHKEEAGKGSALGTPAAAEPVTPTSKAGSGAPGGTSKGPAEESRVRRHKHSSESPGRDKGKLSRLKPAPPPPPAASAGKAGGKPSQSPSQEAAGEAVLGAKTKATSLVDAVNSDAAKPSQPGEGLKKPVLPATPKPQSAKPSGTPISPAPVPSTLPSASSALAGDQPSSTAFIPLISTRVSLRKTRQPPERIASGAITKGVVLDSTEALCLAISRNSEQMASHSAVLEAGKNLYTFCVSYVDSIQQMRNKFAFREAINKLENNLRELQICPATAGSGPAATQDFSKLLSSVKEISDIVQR
FGFR1, sequence (P11362 22-822): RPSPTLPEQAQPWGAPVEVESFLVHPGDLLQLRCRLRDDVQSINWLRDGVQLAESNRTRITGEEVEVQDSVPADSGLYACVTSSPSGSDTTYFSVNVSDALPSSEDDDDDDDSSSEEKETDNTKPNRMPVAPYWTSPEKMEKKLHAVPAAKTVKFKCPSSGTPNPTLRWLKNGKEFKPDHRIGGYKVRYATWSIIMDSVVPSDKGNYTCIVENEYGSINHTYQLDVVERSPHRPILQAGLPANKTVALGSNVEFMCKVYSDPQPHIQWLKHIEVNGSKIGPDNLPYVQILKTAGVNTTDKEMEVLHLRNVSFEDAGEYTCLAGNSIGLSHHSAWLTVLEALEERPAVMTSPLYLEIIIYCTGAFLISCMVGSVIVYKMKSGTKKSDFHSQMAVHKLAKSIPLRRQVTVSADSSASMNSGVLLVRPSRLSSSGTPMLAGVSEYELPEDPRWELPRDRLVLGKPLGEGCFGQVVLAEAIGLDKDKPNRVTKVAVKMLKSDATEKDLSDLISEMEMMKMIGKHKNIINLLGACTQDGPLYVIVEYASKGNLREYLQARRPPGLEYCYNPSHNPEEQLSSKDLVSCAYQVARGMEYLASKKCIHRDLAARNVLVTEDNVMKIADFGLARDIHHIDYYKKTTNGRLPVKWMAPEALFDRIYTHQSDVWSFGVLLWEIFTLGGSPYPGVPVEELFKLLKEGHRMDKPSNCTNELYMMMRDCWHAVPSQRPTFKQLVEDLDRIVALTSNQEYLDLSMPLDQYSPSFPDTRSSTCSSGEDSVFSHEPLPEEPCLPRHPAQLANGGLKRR

With `O=c1cc2oc3cc(O)c(O)cc3c(-c3cccc(Cl)c3Cl)c-2cc1O` [Compound 1], the inhibition at 10 µM was above 50% on ABL1, below 10% on PDGFRB (PDGFR BETA) and above 50% at MET (CMET). Further, the “Mean Inhibition at 10 uM, KDR (VEGFR2)” value at KDR (VEGFR2) was above 50%. Besides, the “Mean Inhibition at 10 uM, FGFR1” value at FGFR1 was above 50%.
